Most compounds without a hit are left out; they make up all but 3.7% or so of the library.
KCNK3 inh: human KCNK3 channel inhibitors, primary screen, CHO cells, FluxOR thallium flux, B-score | B-score at 10 µM | 0.84% of 340,000 active | Potassium channel subfamily K member 3 (Homo sapiens), O14649 | FluxOR fluorescence; stronger effect = lower value;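 active means B-score under library mean minus 4 SD, starting fluorescence ratio at most library mean plus 5 SD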;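 further: more negative B-score means stronger inhibition of thallium flux through KCNK3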
KCNQ1 act: potentiators or activators of KCNQ1 channel, primary screen, cell-based, thallium flux, high-throughput; Potassium voltage-gated channel subfamily KQT member 1 (Homo sapiens), P51787; CHO-K1 KCNQ1, thallium flux FluxOR fluorescence; stronger effect = higher value; B-score at 10 µM; 0.35% of 310,000 active;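 active means fluorescence ratio B-score, a plate-corrected score, at least three library SD, with initial intensity B-score within 5 SD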
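Assay system: stable KCNQ1 CHO-K1 line; medium: assay buffer, equal DMSO in all wells; timing: 90 min dye loading and 20 min compound exposure, both at room temperature; technique: kinetic FluxOR thallium fluorescence, 10-s 1-Hz baseline, 110-s post-stimulus read; read-out basis: B score of baseline-normalized fluorescence ratio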
Kir21 block: inhibitors of mouse Kir2.1 inward-rectifier potassium channel; Inward rectifier potassium channel 2 (Mus musculus), P35561; HEK293-Kir2.1, FluxOR thallium flux fluorescence; stronger effect = lower value; B-score at 10 µM; 0.85% of 310,000 active; AID 1672, 2009;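 active means fluorescence ratio B-score at or below minus 3 SD of library scores, with starting-brightness B-score within 2 SD, cut at about -4.2 in these data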;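 further: channel flux triggered by added potassium and thallium sulfate stimulus; B-score of peak minus minimum fluorescence over baseline after thallium stimulus; more negative B-score means stronger Kir2.1 block with less thallium influx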
Target sequence (P35561 whole entry, looked up): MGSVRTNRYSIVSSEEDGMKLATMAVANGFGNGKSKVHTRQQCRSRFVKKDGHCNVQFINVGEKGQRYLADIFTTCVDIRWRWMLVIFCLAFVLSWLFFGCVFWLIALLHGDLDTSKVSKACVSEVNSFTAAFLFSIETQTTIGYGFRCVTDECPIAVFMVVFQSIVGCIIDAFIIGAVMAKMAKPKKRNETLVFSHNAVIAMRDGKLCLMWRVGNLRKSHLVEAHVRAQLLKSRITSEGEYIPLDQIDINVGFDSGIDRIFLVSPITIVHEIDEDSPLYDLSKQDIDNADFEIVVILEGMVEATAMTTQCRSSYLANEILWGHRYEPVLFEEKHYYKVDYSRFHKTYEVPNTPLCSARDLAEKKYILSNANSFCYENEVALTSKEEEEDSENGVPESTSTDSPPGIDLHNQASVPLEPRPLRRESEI
hERG protect: hERG rescue from dofetilide block, primary screen, cell-based, CHO-hERG, FluxOR thallium flux, dofetilide IC70; AID 1511, 2009; Voltage-gated inwardly rectifying potassium channel KCNH2 (Homo sapiens), Q12809; dofetilide IC70 present; activation (rescue from dofetilide block), less the hit threshold, % at 10 µM; 0.51% of 310,000 active;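 active means activation above the mean of controls blocked by dofetilide plus 5 SD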;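 further: thallium influx through hERG after potassium depolarization seen as dye fluorescence rise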
KCNQ1 block: inhibitors of human KCNQ1 channel, primary screen, cell-based, thallium flux, high-throughput; Potassium voltage-gated channel subfamily KQT member 1 (Homo sapiens), P51787; CHO-K1 KCNQ1, FluxOR thallium flux fluorescence; stronger effect = higher value; B-score at 10 µM; 1.3% of 310,000 active; AID 2642, 2010;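 active means compounds whose thallium flux B-score, printed positive for inhibition, exceeds three library SD while starting fluorescence stays within three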;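 further: channel opened by potassium depolarization with thallium stimulus after 20 min compound exposure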
KCNK9 inh: KCNK9 potassium channel inhibitors, primary screen, HEK293 cells, thallium flux; 1.2% of 310,000 active; B-score at 10 µM; AID 488922, 2010; FluxOR thallium flux fluorescence; stronger effect = lower value; Potassium channel subfamily K member 9 (Homo sapiens), Q9NPC2;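 active means ratio B-score over 3 SD below the library mean, with starting fluorescence within 5 SD of its mean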;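 further: negative B-score means less thallium flux so channel inhibition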
KCNQ1 block val: KCNQ1 potassium channel inhibitors, confirmation, cell-based, Tl flux, duplicate. shares compounds with KCNQ1 block. KCNQ1 cell line, FluxOR thallium flux fluorescence. inhibition, % at 10 µM. 93% of 1,600 active. AID 588353, 2011;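 active means primary screen active, with duplicate mean exceeding buffer control mean plus 3 SD of buffer wells, cut at about 28% in these data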;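 further: 0% = buffer control ratio and 100% = XE991 inhibitor control ratio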
CHO Tl flux: thallium flux effects in parental CHO cells, counter-screen for KCNQ1 inhibitor project, cell-based, Tl flux; shares compounds with KCNQ1 block; parental CHO-K1, FluxOR thallium flux fluorescence ratio; stronger effect = lower value; zero means no signal rise above baseline; fluorescence ratio (Tl flux) at 10 µM; 21% of 1,600 active;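 active means mean of duplicate thallium-flux fluorescence ratios in parental host cells more than 5 SD below the buffer control mean, cut at about 0.38 in these data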;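 further: ratio is peak minus minimum fluorescence divided by baseline fluorescence; actives read low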
KCNQ1 APC inh: KCNQ1 channel inhibitors, confirmation, orthogonal assay, cell-based, automated electrophysiology; AID 624120, 2012; shares compounds with KCNQ1 block; 20% of 490 active; calls only at 10 µM; KCNQ1-CHO cells, automated patch clamp current;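 active means KCNQ1 current drop exceeding 3 SD of negative control wells, seen in both duplicate runs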;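 further: steady state current during a 2 s step from -80 to +40 mV; negative values mean current inhibition and positive values mean potentiation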
KCNQ2 spec: KCNQ2 channel inhibition, selectivity assay for KCNQ1 inhibitor project, cell-based; shares compounds with KCNQ1 block; KCNQ2 cells, FluxOR thallium flux fluorescence; inhibition, % at 10 µM; 71% of 1,600 active; AID 651746, 2012;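 active means mean percent inhibition of the KCNQ2 thallium signal more than 5 SD above the buffer-only control wells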;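 further: KCNQ2 expressed in CHO cells; 0% = buffer control wells and 100% = XE-991 inhibitor control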
KCNQ1-KCNE1 inh: KCNQ1/KCNE1 channel inhibition, selectivity assay for KCNQ1 inhibitor project, CHO-K1 cells, thallium flux, FluxOR; AID 652147, 2013; FluxOR thallium flux fluorescence; inhibition, % at 10 µM; shares compounds with KCNQ1 block; 77% of 1,600 active;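 active means mean percent inhibition of duplicate wells above the buffer-only control mean plus 3 SD of those controls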;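 further: 0% = buffer only wells and 100% = XE-991 inhibitor control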
Numbers without * were called inactive; i = inactive; · = not tested or not shown; + = active, no number.

SMILES | KCNK3 inh | KCNQ1 act | Kir21 block | hERG protect | KCNQ1 block | KCNK9 inh | KCNQ1 block val | CHO Tl flux | KCNQ2 spec | KCNQ1-KCNE1 inh | others
Cc1ccc(C(C)C)c(OCC(=O)NNC(=O)Cn2[nH]c(=O)c3ccccc3c2=O)c1 | i | · | · | · | · | · | · | · | · | ·
CCc1ccc(S(=O)(=O)/N=C2\C=C(NS(=O)(=O)c3ccccc3)C(=O)c3ccccc32)cc1 | i | i | 1.9 | -11 | 12* | i | 97* | 0.45 | 79%* | 94%* | KCNQ1 APC inh=+
CC(C)NC(=O)c1onc(CSc2ccc(Cl)cc2)c1C(=O)O | i | i | -0.71 | -7 | i | i | · | · | · | ·
Cc1ccc(C2(CCNS(=O)(=O)c3ccc(C)cc3)CCOC(C(C)C)C2)cc1 (stereo unspecified) | i | i | -0.37 | -12 | 8* | i | 94* | 0.42 | 83%* | 98%* | KCNQ1 APC inh=i
C/C(=N\Nc1ccc(F)cc1F)c1ccccc1O | i | i | 0.02 | -10 | i | i | · | · | · | ·
CCCn1nc(C(=O)Nc2ccc(N3CCOCC3)cc2)c2ccccc2c1=O | i | · | · | · | · | · | · | · | · | ·
CN(C(=O)c1ccc(F)cc1)c1ccc(OCC(=O)Nc2ccccc2C(=O)O)cc1 | i | · | · | · | · | · | · | · | · | ·
COc1ccc(S(=O)(=O)NCC2CCCN(C(=O)CC3CCCC3)C2)cc1 (stereo unspecified) | i | i | 0.2 | -10 | i | i | · | · | · | ·
CC(C)c1nc(SCC(=O)N2c3ccccc3CC2C)c2ccccc2n1 (stereo unspecified) | i | i | 0.67 | -12 | 9* | i | 74* | 0.38* | 96%* | 72%*
Nc1ncnc2c1ncn2-c1ccccc1Cl | i | · | · | · | · | · | · | · | · | ·
N#Cc1c(C(F)(F)F)cc(=O)n2c1[nH]c1ccccc12 | i | i | -0.7 | -12 | 6* | i | 38* | 0.53 | 107%* | i
Brc1ccc(COc2ncnc3ccccc23)cc1 | i | i | 0.68 | -9 | 9* | i | 0 | 0.44 | 68%* | 42%*
O=S(=O)(c1ccccc1)N1c2cc(Cl)ccc2Oc2nc3ccccc3nc21 | i | i | -0.99 | -8 | 8* | i | 109* | 0.36* | 100%* | 146%*
Cc1cc(C)nc(N2CCC(C(=O)N3CCN(c4cc(Cl)ccc4C)CC3)CC2)n1 | i | i | 1.3 | -14 | 9* | i | 140* | 0.46 | 111%* | 176%* | KCNQ1 APC inh=i
COC(=O)c1ccc2c(=O)n(-c3ccccc3)c(SCN3C(=O)c4ccccc4C3=O)nc2c1 | i | i | -0.47 | -8 | 6* | i | 87* | 0.51 | i | 66%*
Cc1cc2c(NC(=O)Nc3ccc(C(C)(C)C)cc3)cccc2nn1 | i | i | 1.9 | -19 | 7* | i | 118* | 0.45 | 81%* | 68%* | KCNQ1 APC inh=i
CCOc1ccc(-c2cc(C(=O)NCCCn3ccnc3)c3ccccc3n2)cc1 | i | i | -3.1 | -10 | 6* | i | 26* | 0.43 | 86%* | 43%*
COc1cc(/C=C/C(=O)N2CC(C)OC(C)C2)cc(OC)c1OC (stereo unspecified) | i | i | 0.67 | -3 | i | i | · | · | · | ·
CCCCn1c(N)c(N(CCOC)C(=O)C2CCN(c3ncnc4sc(C)c(C)c34)CC2)c(=O)[nH]c1=O | i | i | 0.73 | -12 | i | i | · | · | · | ·
O=S(=O)(N1CCOCC1)n1nnc2ccccc21 | i | i | -0.02 | -1 | i | i | · | · | · | ·
Cc1ccc2ncc(S(=O)(=O)c3ccccc3)c(N3CCCCC3C)c2c1 (stereo unspecified) | i | i | -0.23 | -21 | 7* | i | 126* | 0.32* | 131%* | +
S=C(NCc1ccco1)Nc1ccc(Cl)c(Cl)c1 | i | i | 0.49 | -18 | 8* | i | 42* | 0.57 | i | 52%*
COc1ccc(NC(C)=O)cc1CNC(=O)COc1ccccc1C(=O)Nc1cccc(C)c1C | i | i | 0.02 | -8 | i | i | · | · | · | ·
COc1ccc(/C=N/NC(=O)COc2ccccc2-c2ccccc2)cc1 | i | i | 1.9 | -4 | i | i | · | · | · | ·
CCOC(=O)c1c(C)[nH]c(C(=O)C(C)OC(=O)c2cccc(OCc3c(C)noc3C)c2)c1C (stereo unspecified) | -12* | i | 0.47 | -3 | 17* | i | 127* | 0.46 | 109%* | 138%* | KCNQ1 APC inh=i
SMILES | KCNK3 inh | KCNQ1 act | Kir21 block | hERG protect | KCNQ1 block | KCNK9 inh | KCNQ1 block val | CHO Tl flux | KCNQ2 spec | KCNQ1-KCNE1 inh | others
O=C(O)CCC1(CCC(=O)O)CCCC(CCC(=O)O)(CCC(=O)O)C1=O | i | · | · | · | · | · | · | · | · | ·
CC1=N/C(=C\c2ccc([N+](=O)[O-])cc2)C(=O)N1c1ccc(F)cc1F | i | i | -0.27 | -4 | i | i | · | · | · | ·
CCOc1cc(N2CCOCC2)c(OCC)cc1NC(=O)C(NC(=O)c1c(F)cccc1F)C(C)C (stereo unspecified) | i | · | · | · | · | · | · | · | · | ·
CN(Cc1ccc(F)cc1)C(=O)c1cccc(S(=O)(=O)N2CCN(c3ccccc3)CC2)c1 | i | i | -0.99 | -8 | 7* | i | 76* | 0.46 | 70%* | i
CCOC(=O)N1CCN(c2nc3ccccc3nc2C(C#N)S(=O)(=O)c2ccc(C)cc2)CC1 (stereo unspecified) | i | i | -0.03 | -10 | 9* | i | 61* | 0.51 | i | 50%*
N#CC(C#N)=C1C=CC=CN1/C(=C\c1ccco1)C(=O)c1ccccc1 | i | · | · | · | · | · | · | · | · | ·
CNC(=S)Nc1ccc(C23CC4CC(CC(C4)C2)C3)cc1 | i | i | -0.4 | -9 | 7* | i | 74* | 0.47 | 65%* | 90%*
CC(C)c1ccc(NC(=O)c2cc(S(=O)(=O)NCC3COc4ccccc4O3)ccc2F)cc1 (stereo unspecified) | i | i | 0.33 | -6 | 7* | i | 95* | 0.47 | 116%* | 159%* | KCNQ1 APC inh=i

Screens as filed in PubChem BioAssay.
